Results from ChEMBL document CHEMBL1139546, “Radiosynthesis and evaluation of [11C]-(+)-4-propyl-3,4,4a,5,6,10b-hexahydro-2H-naphtho[1,2-b][1,4]oxazin-9-ol as a potential radiotracer for in vivo imaging of the dopamine D2 high-affinity state with positron emission tomography” (2005).

Assays:
[1] = system: Rattus norvegicus; test: Effect on compound specific binding to rat brain upon pre-treatment with 2 mg/kg reserpine; type: functional
Outline: (§1)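 Male Sprague-Dawley rats, four groups of five: reserpine (2 mg/kg sc) 24 h before tracer then AMPT (250 mg/kg ip) 1 h before; reserpine then saline; saline then AMPT; saline twice as controls. Tracer given iv via tail vein. Killed 60 min post-injection. Striatal and cerebellar %ID/g counted. Specific binding ratio = (striatum − cerebellum)/cerebellum.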

[2] = system: Rattus norvegicus; test: Effect on compound specific binding to rat brain upon pre-treatment with 2 mg/kg reserpine and 250 mg/kg AMPT; type: functional; outline: as §1
[3] = system: Rattus norvegicus; test: Effect on compound specific binding to dopamine release in rat brain upon pre-treatment with 1 mg/kg amphetamine; type: functional
Outline: (§2)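 Male Sprague-Dawley rats (230-280 g), groups of 4-5, given the challenge agent in saline (1 mL/kg, iv unless otherwise stated) 25-30 min before tail-vein [11C] tracer, 25-30 MBq (1-2 nmol) in buffered saline. A saline control group was run each time. Killed 60 min post-injection. Striatum and cerebellum counted by gamma counter. Specific binding = (%ID/g striatum − %ID/g cerebellum)/%ID/g cerebellum.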

[4] = system: Rattus norvegicus; test: Effect on compound specific binding to dopamine release in rat brain upon pre-treatment with 2 mg/kg amphetamine; type: functional; outline: as §2
[5] = system: Rattus norvegicus; test: Effect on compound specific binding to dopamine release in rat brain upon pre-treatment with 4 mg/kg amphetamine; type: functional; outline: as §2
[6] = system: Rattus norvegicus; test: Effect on compound specific binding to dopamine release in rat brain upon pre-treatment with 0.1 mg/kg amphetamine; type: functional; outline: as §2
[7] = system: Rattus norvegicus; test: Effect on compound specific binding to dopamine release in rat brain upon pre-treatment with 0.5 mg/kg amphetamine; type: functional; outline: as §2
[8] = system: Rattus norvegicus; test: Effect on compound specific binding to dopamine release in rat brain upon pre-treatment with 0.25 mg/kg amphetamine; type: functional; outline: as §2
[9] = Percent change in rat brain dopamine D2/sigma receptor binding after in rat brain after 1 mg/kg haloperidol treatment; type: functional; outline: as §2
[10] = Percent change in rat brain dopamine D2/sigma receptor binding after in rat brain after 0.2 mg/kg haloperidol treatment; type: functional; outline: as §2
[11] = biological target: D(1A) dopamine receptor (Rattus norvegicus) (UniProt P18901); details: Brain, at 1 mg/kg
Sequence of D(1A) dopamine receptor (Rattus norvegicus) (P18901 whole entry): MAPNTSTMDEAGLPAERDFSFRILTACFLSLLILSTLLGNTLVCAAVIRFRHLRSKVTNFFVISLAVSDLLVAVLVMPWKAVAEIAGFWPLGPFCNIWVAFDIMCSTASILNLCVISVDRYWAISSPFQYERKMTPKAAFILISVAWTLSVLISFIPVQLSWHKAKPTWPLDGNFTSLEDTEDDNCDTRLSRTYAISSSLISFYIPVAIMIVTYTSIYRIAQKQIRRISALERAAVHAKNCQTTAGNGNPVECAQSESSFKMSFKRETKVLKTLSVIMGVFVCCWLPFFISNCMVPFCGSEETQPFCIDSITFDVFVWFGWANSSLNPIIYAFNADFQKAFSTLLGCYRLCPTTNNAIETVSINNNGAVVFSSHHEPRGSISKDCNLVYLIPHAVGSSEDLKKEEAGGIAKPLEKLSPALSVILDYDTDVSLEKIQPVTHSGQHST

[12] = biological target: Sodium-dependent dopamine transporter (Rattus norvegicus) (UniProt P23977); details: Brain, at 1 mg/kg
Sequence of Sodium-dependent dopamine transporter (Rattus norvegicus) (P23977 whole entry): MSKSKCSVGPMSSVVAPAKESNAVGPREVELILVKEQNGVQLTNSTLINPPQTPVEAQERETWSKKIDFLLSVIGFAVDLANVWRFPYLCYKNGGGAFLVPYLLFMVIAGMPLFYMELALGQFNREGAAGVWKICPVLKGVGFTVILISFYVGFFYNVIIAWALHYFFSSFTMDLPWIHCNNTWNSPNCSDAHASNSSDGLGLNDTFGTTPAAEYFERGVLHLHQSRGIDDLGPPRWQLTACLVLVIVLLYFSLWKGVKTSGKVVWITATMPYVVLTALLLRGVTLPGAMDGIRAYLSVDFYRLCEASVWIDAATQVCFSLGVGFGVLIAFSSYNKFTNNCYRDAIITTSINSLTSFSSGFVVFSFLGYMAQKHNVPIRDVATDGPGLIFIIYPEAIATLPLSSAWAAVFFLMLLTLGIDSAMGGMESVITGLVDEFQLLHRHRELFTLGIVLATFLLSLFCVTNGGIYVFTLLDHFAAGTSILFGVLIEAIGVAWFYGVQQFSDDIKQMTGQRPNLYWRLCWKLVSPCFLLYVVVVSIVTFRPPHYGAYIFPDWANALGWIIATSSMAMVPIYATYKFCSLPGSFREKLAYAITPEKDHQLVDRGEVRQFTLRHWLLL

[13] = biological target: Sodium-dependent dopamine transporter (Rattus norvegicus) (UniProt P23977); details: Brain, at 2 mg/kg
[14] = biological target: Sodium-dependent dopamine transporter (Rattus norvegicus) (UniProt P23977); details: Brain, at 5 mg/kg
[15] = biological target: Tyrosine 3-monooxygenase (Rattus norvegicus) (UniProt P04177); details: Brain, at 250 mg/kg
Sequence of Tyrosine 3-monooxygenase (Rattus norvegicus) (P04177 whole entry): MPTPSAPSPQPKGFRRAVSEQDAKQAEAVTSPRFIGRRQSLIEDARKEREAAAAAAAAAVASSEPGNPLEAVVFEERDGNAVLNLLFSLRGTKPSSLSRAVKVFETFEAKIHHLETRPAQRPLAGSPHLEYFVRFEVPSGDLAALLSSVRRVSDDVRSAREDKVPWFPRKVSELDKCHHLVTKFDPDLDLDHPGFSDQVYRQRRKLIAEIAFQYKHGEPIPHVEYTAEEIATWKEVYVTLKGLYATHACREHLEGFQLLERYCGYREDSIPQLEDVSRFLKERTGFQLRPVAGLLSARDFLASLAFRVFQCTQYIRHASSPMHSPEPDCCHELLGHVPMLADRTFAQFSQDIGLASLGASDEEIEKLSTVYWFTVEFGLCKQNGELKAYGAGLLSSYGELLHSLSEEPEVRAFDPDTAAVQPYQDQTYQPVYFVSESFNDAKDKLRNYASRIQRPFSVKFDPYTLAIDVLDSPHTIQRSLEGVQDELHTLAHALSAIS

[16] = biological target: Sodium-dependent dopamine transporter (Rattus norvegicus) (UniProt P23977); details: Brain, at 10 mg/kg
[17] = biological target: Sodium-dependent dopamine transporter (Rattus norvegicus) (UniProt P23977); details: Brain, at 0.5 mg/kg
[18] = biological target: Sigma non-opioid intracellular receptor 1 (Rattus norvegicus) (UniProt Q9R0C9); details: Brain, at 1 mg/kg
Sequence of Sigma non-opioid intracellular receptor 1 (Rattus norvegicus) (Q9R0C9 whole entry): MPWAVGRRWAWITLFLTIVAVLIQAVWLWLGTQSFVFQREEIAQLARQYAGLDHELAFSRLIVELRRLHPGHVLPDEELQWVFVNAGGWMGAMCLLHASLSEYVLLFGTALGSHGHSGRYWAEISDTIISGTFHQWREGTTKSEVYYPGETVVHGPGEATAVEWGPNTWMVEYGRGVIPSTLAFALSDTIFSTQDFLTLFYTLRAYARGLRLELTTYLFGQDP

[19] = biological target: T1, Alpha-2A adrenergic receptor (Rattus norvegicus) (UniProt P22909); details: Brain, at 2 mg/kg
T1 sequence (whole entry): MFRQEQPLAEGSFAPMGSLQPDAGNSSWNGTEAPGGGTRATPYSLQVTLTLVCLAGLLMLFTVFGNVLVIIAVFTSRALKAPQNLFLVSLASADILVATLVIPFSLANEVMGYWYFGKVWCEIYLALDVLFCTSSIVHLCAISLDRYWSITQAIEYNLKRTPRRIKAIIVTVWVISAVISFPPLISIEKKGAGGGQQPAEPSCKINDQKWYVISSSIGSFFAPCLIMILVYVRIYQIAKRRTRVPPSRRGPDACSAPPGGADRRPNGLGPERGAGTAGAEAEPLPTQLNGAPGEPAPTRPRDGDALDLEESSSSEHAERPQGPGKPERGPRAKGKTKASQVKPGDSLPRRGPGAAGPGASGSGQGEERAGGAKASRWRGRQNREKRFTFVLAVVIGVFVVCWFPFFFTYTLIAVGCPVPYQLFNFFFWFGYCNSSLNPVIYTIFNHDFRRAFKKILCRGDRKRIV

[20] = biological target: T2, Dopamine receptor D2 and D3 (Rattus norvegicus) (UniProt P19020+P61169); details: Brain, at 1 mg/kg
T2 sequence (P19020 whole entry, looked up): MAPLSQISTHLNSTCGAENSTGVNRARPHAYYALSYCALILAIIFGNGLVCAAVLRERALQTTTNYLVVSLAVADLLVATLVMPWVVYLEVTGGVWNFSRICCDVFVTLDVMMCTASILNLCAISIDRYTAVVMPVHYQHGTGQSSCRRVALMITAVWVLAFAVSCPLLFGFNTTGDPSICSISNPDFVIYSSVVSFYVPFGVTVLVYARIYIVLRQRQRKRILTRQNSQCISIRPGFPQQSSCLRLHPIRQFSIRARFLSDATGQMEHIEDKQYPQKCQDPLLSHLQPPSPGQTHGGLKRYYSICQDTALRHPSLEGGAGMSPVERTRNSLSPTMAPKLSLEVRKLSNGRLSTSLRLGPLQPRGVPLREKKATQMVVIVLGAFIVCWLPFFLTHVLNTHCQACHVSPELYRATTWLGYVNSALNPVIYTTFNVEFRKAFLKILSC
T2 sequence (P61169 whole entry, looked up): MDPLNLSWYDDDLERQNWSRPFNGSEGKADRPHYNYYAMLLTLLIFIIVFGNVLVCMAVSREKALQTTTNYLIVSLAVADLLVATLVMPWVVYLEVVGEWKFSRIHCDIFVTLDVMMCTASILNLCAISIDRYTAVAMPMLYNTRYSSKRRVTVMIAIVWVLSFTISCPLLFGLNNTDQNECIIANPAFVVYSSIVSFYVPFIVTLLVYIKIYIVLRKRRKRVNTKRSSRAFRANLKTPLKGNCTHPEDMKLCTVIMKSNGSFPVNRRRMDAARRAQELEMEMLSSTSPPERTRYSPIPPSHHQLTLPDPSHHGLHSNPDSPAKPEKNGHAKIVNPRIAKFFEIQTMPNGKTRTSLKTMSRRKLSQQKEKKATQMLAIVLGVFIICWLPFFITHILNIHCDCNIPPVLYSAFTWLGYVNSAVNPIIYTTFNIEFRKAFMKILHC

[21] = biological target: Adrenergic receptor alpha-2 (Rattus norvegicus) (UniProt P22086+P19328+P22909); details: Brain, at 1 mg/kg
Sequence of Adrenergic receptor alpha-2 (Rattus norvegicus) (P19328 whole entry, looked up, one chain of several): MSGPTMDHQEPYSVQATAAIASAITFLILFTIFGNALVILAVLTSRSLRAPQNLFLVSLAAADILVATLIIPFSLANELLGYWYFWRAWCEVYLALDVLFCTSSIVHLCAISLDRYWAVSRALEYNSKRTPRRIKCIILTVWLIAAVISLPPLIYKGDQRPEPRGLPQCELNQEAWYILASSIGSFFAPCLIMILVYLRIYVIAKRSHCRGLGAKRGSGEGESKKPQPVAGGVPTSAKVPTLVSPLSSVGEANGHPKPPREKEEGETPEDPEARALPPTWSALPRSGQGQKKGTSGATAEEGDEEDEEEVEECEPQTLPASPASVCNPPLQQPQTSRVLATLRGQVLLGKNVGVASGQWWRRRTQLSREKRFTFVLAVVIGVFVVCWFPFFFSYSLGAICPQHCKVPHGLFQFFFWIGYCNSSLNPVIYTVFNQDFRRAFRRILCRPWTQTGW
Sequence of Adrenergic receptor alpha-2 (Rattus norvegicus) (P22086 whole entry, looked up, one chain of several): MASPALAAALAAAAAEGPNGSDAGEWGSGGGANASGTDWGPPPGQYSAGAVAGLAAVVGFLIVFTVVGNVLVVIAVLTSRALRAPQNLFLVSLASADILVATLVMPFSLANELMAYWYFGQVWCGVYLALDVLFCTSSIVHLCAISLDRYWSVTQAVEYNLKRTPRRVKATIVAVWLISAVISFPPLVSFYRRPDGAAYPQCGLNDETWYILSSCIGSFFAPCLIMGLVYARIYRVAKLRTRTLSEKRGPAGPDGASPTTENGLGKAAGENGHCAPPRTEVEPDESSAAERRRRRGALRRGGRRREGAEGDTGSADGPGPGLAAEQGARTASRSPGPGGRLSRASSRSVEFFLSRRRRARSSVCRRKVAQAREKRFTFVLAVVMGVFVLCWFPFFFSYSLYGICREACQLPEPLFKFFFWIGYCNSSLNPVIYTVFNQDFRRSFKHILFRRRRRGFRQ

[22] = biological target: T1, Alpha-2A adrenergic receptor (Rattus norvegicus); details: Brain, at 0.1 mg/kg
[23] = biological target: T2, Dopamine receptor D2 and D3 (Rattus norvegicus); details: Brain, at 0.2 mg/kg
[24] = biological target: T2, Dopamine receptor D2 and D3 (Rattus norvegicus); details: Brain, at 0.04 mg/kg
[25] = biological target: T3, 5-hydroxytryptamine receptor 1A (Rattus norvegicus) (UniProt P19327); details: Brain, at 1 mg/kg
T3 sequence (whole entry): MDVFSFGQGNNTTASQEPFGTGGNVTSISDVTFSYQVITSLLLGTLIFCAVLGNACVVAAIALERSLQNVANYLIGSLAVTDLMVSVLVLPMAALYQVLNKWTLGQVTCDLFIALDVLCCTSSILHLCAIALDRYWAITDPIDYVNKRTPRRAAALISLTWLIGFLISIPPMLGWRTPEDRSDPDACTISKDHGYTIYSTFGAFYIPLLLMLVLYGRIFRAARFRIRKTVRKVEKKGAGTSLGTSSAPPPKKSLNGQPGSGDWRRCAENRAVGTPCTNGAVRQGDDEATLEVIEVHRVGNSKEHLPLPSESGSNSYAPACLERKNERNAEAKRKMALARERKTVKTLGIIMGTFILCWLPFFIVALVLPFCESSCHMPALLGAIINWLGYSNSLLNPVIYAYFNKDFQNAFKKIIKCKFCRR

[26] = biological target: T2, Dopamine receptor D2 and D3 (Rattus norvegicus); details: Brain, at 0.01 mg/kg

`CCCN1CCO[C@@H]2c3cc(O)ccc3CC[C@H]21` [NAXAGOLIDE] showed a Change [1] of 30%, a Change [2] of 34% and a Change [3] of -17%. For the same molecule, the Change [4] was -30%, the Change [5] was -38% and the Change [6] was -2%. For the same molecule, the Change [7] was -19%, the Change [8] was -1% and the Change [9] was -95%. The Change [10] was -91%, the Change [11] was 11% and the Change [12] was -42%. It also gave a Change [13] of -57%, a Change [14] of -57% and a Change [15] of 31%. For the same molecule, the Change [16] was -73%, the Change [17] was -43% and the Change [18] was 22%. It also gave a Change [19] of 13%, a Change [20] of -93% and a Change [21] of 30%. For the same molecule, the Change [22] was 10%, the Change [23] was -80% and the Change [24] was -39%. It also gave a Change [25] of -14% and a Change [26] of -22%.
